This note sets out measurements from ChEMBL document CHEMBL1795218, “Selective bone targeting 5-fluorouracil prodrugs: synthesis and preliminary biological evaluation” (Bioorg Med Chem, 2011).

The structures appear in SMILES notation. The source made the active and inactive calls. The rule behind the calls is not given here. Residues, ends and D or L forms follow the SMILES beside them. *: point of attachment. Acetyl(5-fluorouracil-1-yl) = O=C(Cn1cc(F)c(=O)[nH]c1=O)*; X1 = O=C(CCC(=O)*)OCn1cc(F)c(=O)[nH]c1=O

Series [1] has as its system Hydroxyapatite. Nature of the series: Binding affinity to bone mineral hydroxyapatite assessed as binding index after 0.5 hrs by UV-spectrophotometer analysis relative to 5-fluorouracil. On the set-up: concentration or dose not given beside the values.
The test system of series [2] is MG-63. Nature of the series: Cytotoxicity against human MG63 cells after 3 days by MTT assay in presence of 50% human plasma. It is filed as functional, cell-based. The procedure, abridged:
(§1)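 MG-63 or HeLa cells plated at 5×10³ cells/well. Exposed to conjugates at 1–64 µM (5-FU-equivalent), with or without human plasma, for 72 h under 5% CO₂. MTT then added for 2 h and absorbance read at 490 nm. Mean and SD of three independent experiments.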

For a further series, the species on record is Mus musculus. Nature of the series: Cmax in mouse. The series is classed as ADME, organism-based. As to conditions: in vivo.
The subject of series [3] is Femur. Kind of series: Biodistribution in po dosed mouse femur after 12 hrs. It is filed as ADME, organism-based. The settings on record: in vivo. The procedure, abridged: (§2)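 Mice dosed orally. At 1 h or 12 h, kidney, liver, femur and blood collected. Organs rinsed in cold saline, blotted, extracted with methanol, diluted and centrifuged before analysis. Mean and SD of three independent experiments.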

Series [4] relates to Plasma. Nature of the series: Prodrug activation in 50% human plasma assessed as 5-fluorouracil release after 5 days by RP-HPLC analysis. It is filed as cell-free. The settings on record: 120 h. The method in brief: (§3)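 Conjugates incubated at 37 °C in PBS pH 7.4 or in 50% (v/v in PBS) human plasma, with a little DMSO added for solubility. Released 5-FU measured by RP-HPLC at 1.0 mL/min, detection at 256 nm, 25 °C.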

Series [5] can be described thus: Apparent volume of distribution in mouse. It is filed as ADME, organism-based. The settings on record: in vivo, read-out: Vz.
Series [6] concerns Plasma. Nature of the series: Prodrug activation in 50% human plasma assessed as 5-fluorouracil release after 60 hrs by RP-HPLC analysis. The series is classed as cell-free. The procedure, abridged: as §3
Series [7] concerns HeLa. Nature of the series: Cytotoxicity against human HeLa cells after 3 days by MTT assay. The series is classed as functional, cell-based. The settings on record: 72 h. The procedure, abridged:
as §1
(In general: Tetrazolium dyes change colour on reduction, which living cells bring about.)

The nature of series [8]: Half life in mouse. The series is classed as ADME, organism-based. As to conditions: in vivo.
Series [9] has as its system Femur. Kind of series: Biodistribution in po dosed mouse femur after 1 hr. As to conditions: in vivo. It is filed as ADME, organism-based. The procedure, abridged: as §2
Series [10] has as its system HeLa. Nature of the series: Cytotoxicity against human HeLa cells after 3 days by MTT assay in presence of 50% human plasma. The series is classed as functional, cell-based. The method in brief:
as §1

In series [11] the test system is Hydroxyapatite. Kind of series: Binding affinity to bone mineral hydroxyapatite assessed as binding index after 24 hrs by UV-spectrophotometer analysis relative to 5-fluorouracil. On the set-up: concentration or dose not given beside the values. The procedure, abridged:
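Hydroxyapatite (25 mg/ml) added to 5 ml conjugate solutions at 500 µg/ml (C0). Sonicated 5 min, then held in a 37 °C water bath for […] or over 24 h. Unbound conjugate read by UV at 254 nm against an absorbance–concentration calibration line. Tetracycline as positive control. Binding index given as mean ± SD, n = 3.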

Series [12] has as its system MG-63. Kind of series: Cytotoxicity against human MG63 cells after 3 days by MTT assay. The series is classed as functional, cell-based. The settings on record: MG-63, 72 h. The procedure, abridged:
as §1

Series [13] can be described thus: AUC in mouse. It is filed as ADME, organism-based. The settings on record: plasma.
Series [14] is described as follows: Prodrug activation in phosphate buffered saline at pH 7.4 assessed as 5-fluorouracil release after 5 days by RP-HPLC analysis. The settings on record: buffer, pH 7.4, 120 h. The procedure, abridged: as §3
Series [15] is described as follows: Prodrug activation in phosphate buffered saline at pH 7.4 assessed as 5-fluorouracil release after 60 hrs by RP-HPLC analysis. As to conditions: buffer, pH 7.4, 60 h. The method in brief: as §3

In the case of `O=C(O)C[C@H](NC(=O)[C@H](CC(=O)O)NC(=O)[C@H](CC(=O)O)NC(=O)[C@H](CC(=O)O)NC(=O)[C@H](CC(=O)O)NC(=O)[C@H](CC(=O)O)NC(=O)CCC(=O)OCn1cc(F)c(=O)[nH]c1=O)C(=O)O` (X1-DDDDDD-OH), the Activity in the series on Hydroxyapatite [1] was determined as 37.8%; in the series on Plasma [4] it was 80%; in the series on Plasma [6] it was 60.3%; in the series with Hydroxyapatite [11] it was 69.7%. Further, the result in the series on MG-63 [2] and with HeLa [10] was Active. In the series filed under Mus musculus, this molecule returned a Cmax of 51100 µg/mL. The Drug uptake entry in the series with Femur [3] and in the series with Femur [9] was “Active” each time. Further, in [5], the Vd is 32.2 L/kg. Further, the IC50 in the series with HeLa [7] and with MG-63 [12] was more than 64 µM throughout. In [8], the half-life turned out to be 6.75 h. The area under the curve (AUC) in series [13] is 90100 ng·h/mL.

`O=c1[nH]cc(F)c(=O)[nH]1` [FLUOROURACIL]: the Activity in the series with Hydroxyapatite [1] and with Hydroxyapatite [11] was 0% in each case. The Drug uptake result with Femur [3] and in the series on Femur [9] was “Active” throughout. Besides, in series [5], the Vd was 24.1 L/kg. The half-maximal inhibitory concentration (IC50) in the series with HeLa [7] was 4 µM; in the series on MG-63 [12] it was 8 µM. In series [8], the half-life was 4.36 h. Moreover, the AUC in [13] turned out to be 76600 ng·h/mL.

Consider `O=C(O)C[C@H](NC(=O)[C@H](CC(=O)O)NC(=O)[C@H](CC(=O)O)NC(=O)[C@H](CC(=O)O)NC(=O)Cn1cc(F)c(=O)[nH]c1=O)C(=O)O` ({Acetyl(5-fluorouracil-1-yl)}-DDDD-OH), for which the Activity in the series on Hydroxyapatite [1] is 14.3%; in the series with Hydroxyapatite [11], 40.2%.

For the molecule `O=C(O)C[C@H](NC(=O)[C@H](CC(=O)O)NC(=O)[C@H](CC(=O)O)NC(=O)[C@H](CC(=O)O)NC(=O)CCC(=O)OCn1cc(F)c(=O)[nH]c1=O)C(=O)O` (X1-DDDD-OH), the Activity worked out at 16.6% in the series on Hydroxyapatite [1] and 42.5% in the series with Hydroxyapatite [11].

As for `CN(C)[C@@H]1C(O)=C(C(N)=O)C(=O)[C@@]2(O)C(O)=C3C(=O)c4c(O)cccc4[C@@](C)(O)[C@H]3C[C@@H]12`, the values for the Activity in the series with Hydroxyapatite [1] and in the series on Hydroxyapatite [11] were 24.1% and 56.2%, respectively.

`O=C(O)C[C@H](NC(=O)[C@H](CC(=O)O)NC(=O)[C@H](CC(=O)O)NC(=O)[C@H](CC(=O)O)NC(=O)[C@H](CC(=O)O)NC(=O)Cn1cc(F)c(=O)[nH]c1=O)C(=O)O` ({Acetyl(5-fluorouracil-1-yl)}-DDDDD-OH): the Activity turned out to be 11.6% with Hydroxyapatite [1] and 19.8% in the series with Hydroxyapatite [11].

With `O=C(O)C[C@H](NC(=O)[C@H](CC(=O)O)NC(=O)[C@H](CC(=O)O)NC(=O)[C@H](CC(=O)O)NC(=O)[C@H](CC(=O)O)NC(=O)CCC(=O)OCn1cc(F)c(=O)[nH]c1=O)C(=O)O` (X1-DDDDD-OH), the values for the Activity in the series on Hydroxyapatite [1] and in the series with Hydroxyapatite [11] were 13.4% and 25.5%, respectively.

With `O=C(O)C[C@H](NC(=O)[C@H](CC(=O)O)NC(=O)[C@H](CC(=O)O)NC(=O)[C@H](CC(=O)O)NC(=O)[C@H](CC(=O)O)NC(=O)[C@H](CC(=O)O)NC(=O)Cn1cc(F)c(=O)[nH]c1=O)C(=O)O` ({Acetyl(5-fluorouracil-1-yl)}-DDDDDD-OH), the Activity came out at 31.4% in the series on Hydroxyapatite [1]; 5% in series [14]; 60% in the series with Plasma [4]; 47.4% in the series on Plasma [6]; 3.2% in series [15]; 62.7% with Hydroxyapatite [11]. For the same molecule, the outcome in the series on MG-63 [2] and in the series on HeLa [10] was Active. In the series filed under Mus musculus, this molecule had a maximum concentration (Cmax) of 42400 µg/mL. The Drug uptake result in the series on Femur [3] and in the series on Femur [9] was “Active” throughout. In series [5], the Vd is 24.1 L/kg. In addition, the 50% inhibitory concentration (IC50) in the series on HeLa [7] and in the series on MG-63 [12] was more than 64 µM in each case. For the same molecule, the half-life in series [8] stood at 4.36 h. The molecule further returned an exposure (AUC) in [13] of 76600 ng·h/mL.

In general, Cmax refers to the highest concentration seen after dosing. One may read the IC50 as the concentration at which inhibition is half-maximal. One may read the half-life as the time in which the quantity being followed falls by half. The AUC is concentration integrated over time.
